Source: ChEMBL document CHEMBL4339184, “Discovery of deshydroxy bicalutamide derivatives as androgen receptor antagonists” (Eur J Med Chem, 2019)

Key:
LNCaP [1] = assay: Antiproliferative activity against human LNCAP cells assessed as reduction in cell viability after 96 hrs by MTT assay; assay type: functional, cell-based
How it was run: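 LNCaP cells in RPMI-1640 with 10% FCS, penicillin/streptomycin, 37°C, 5% CO2; seeded 4000 cells/well, adhered overnight. Medium replaced with fresh medium carrying nine half-log concentrations up to 100 μM (DMSO 1:100) or DMSO control, triplicate, 96 h. MTT, formazan dissolved in acidified isopropanol, A540; viability vs DMSO; absolute IC50 by non-linear regression, mean of three independent experiments.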

[2] = molecular target: T1, Androgen receptor (Homo sapiens) (UniProt P10275); assay: Antagonist activity at androgen receptor in human LNCAP cells assessed as reduction in PSA expression after 24 hrs by qPCR analysis; assay type: cell-based
T1 sequence (whole entry): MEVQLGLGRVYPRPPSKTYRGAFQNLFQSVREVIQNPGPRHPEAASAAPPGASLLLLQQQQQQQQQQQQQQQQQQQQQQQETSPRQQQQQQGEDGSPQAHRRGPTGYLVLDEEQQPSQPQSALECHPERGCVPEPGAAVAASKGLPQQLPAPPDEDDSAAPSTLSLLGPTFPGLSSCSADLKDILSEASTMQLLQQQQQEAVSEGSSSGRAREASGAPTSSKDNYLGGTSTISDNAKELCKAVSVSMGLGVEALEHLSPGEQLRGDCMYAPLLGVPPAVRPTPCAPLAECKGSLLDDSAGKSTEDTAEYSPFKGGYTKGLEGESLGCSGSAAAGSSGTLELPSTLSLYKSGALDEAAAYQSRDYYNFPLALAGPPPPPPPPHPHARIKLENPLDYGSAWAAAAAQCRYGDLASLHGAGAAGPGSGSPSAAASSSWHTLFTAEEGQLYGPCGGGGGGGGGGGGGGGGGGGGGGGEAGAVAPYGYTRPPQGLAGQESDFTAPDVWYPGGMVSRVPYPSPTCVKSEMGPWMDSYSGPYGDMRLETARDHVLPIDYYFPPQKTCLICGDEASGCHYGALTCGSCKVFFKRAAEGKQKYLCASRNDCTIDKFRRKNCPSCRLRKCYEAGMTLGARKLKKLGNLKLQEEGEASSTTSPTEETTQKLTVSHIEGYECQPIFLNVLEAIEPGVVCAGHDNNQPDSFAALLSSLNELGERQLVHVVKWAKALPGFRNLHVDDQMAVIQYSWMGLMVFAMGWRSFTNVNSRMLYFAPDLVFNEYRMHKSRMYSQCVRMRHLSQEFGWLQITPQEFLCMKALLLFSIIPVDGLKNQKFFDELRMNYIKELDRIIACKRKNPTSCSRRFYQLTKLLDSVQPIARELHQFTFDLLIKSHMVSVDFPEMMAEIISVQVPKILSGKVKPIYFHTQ
How it was run: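 LNCaP cells seeded in 6-well plates in RPMI and allowed 24 h to adhere, then exposed to 5, 10, 50 and 100 μM for 24 h; untreated and DMSO (1:100) wells as negative controls. RNA extracted with TRI-reagent, reverse-transcribed, qPCR run in triplicate for PSA with AR, GAPDH, RPL19 and β-actin as housekeeping genes; relative expression by ΔΔCT.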

PC-3 = assay: Antiproliferative activity against human PC3 cells assessed as reduction in cell viability after 96 hrs by MTT assay; assay type: functional, cell-based; details: PC-3, 96 h
How it was run: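 PC3 cells grown in DMEM with 10% FCS, seeded at 4000 cells/well, adhered overnight, then medium replaced with medium containing nine concentrations from 0.1 to 100 μM (1:100 dilution of DMSO stocks) or DMSO control, in triplicate, for 96 h. MTT read-out: formazan dissolved in acidified isopropanol, absorbance at 540 nm; viability normalised to DMSO; IC50 from triplicate means.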

VCaP = assay: Antiproliferative activity against human VCaP cells assessed as reduction in cell viability after 96 hrs by MTS assay; assay type: functional, cell-based
How it was run: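 VCaP cells in DMEM with 10% FCS, exposed for 96 h in triplicate to nine concentrations from 0.1 to 100 μM or DMSO. Because adherence is poor, only half the medium was exchanged for medium carrying compound at a 1:50 dilution. Viability by MTS, absorbance at 490 nm after 1 and 2 h, normalised to DMSO; IC50 from triplicate means.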

LNCaP [3] = assay: Potency index, ratio of IC50 for bicalutamide to IC50 for test compound for antiproliferative activity against human LNCAP cells incubated for 96 hrs by MTT assay; assay type: functional
LNCaP [4] = assay: Potency index, ratio of IC50 for enzalutamide to IC50 for test compound for antiproliferative activity against human LNCAP cells incubated for 96 hrs by MTT assay; assay type: functional

| Compound | IC50 (LNCaP [1]) [µM] | other results |
| --- | --- | --- |
| CC(CSc1cc(C(F)(F)F)cc(C(F)(F)F)c1)C(=O)Nc1ccc([N+](=O)[O-])cc1C(F)(F)F (racemic) | 43.7 | – |
| CC(CSc1ccc(C(F)(F)F)cc1)C(=O)Nc1ccc([N+](=O)[O-])c(C(F)(F)F)c1 (racemic) | 4.41 | – |
| CC(CS(=O)(=O)c1cc(C(F)(F)F)cc(C(F)(F)F)c1)C(=O)Nc1ccc(C#N)cc1C(F)(F)F (racemic) | 9.56 | – |
| CC(CSc1cc(C(F)(F)F)cc(C(F)(F)F)c1)C(=O)Nc1ccc(C#N)cc1C(F)(F)F (racemic) | 4.57 | – |
| CC(CSc1ccc(C(F)(F)F)cc1)C(=O)Nc1ccc([N+](=O)[O-])cc1C(F)(F)F (racemic) | 54.3 | – |
| CC(CS(=O)(=O)c1ccc(C(F)(F)F)cc1)C(=O)Nc1ccc([N+](=O)[O-])c(C(F)(F)F)c1 (racemic) | 3.31 | – |
| CC(CSc1cccc(OC(F)(F)F)c1)C(=O)Nc1ccc(C#N)c(C(F)(F)F)c1 (racemic) | 115 | – |
| CC(CS(=O)(=O)c1ccc(F)cc1)C(=O)Nc1ccc([N+](=O)[O-])c(C(F)(F)F)c1 (racemic) | 2.67 | inhibition [2]: Dose-dependent effect; IC50 (PC-3): 112 µM; IC50 (VCaP): 8.21 µM |
| CC(CS(=O)(=O)c1cc(C(F)(F)F)cc(C(F)(F)F)c1)C(=O)Nc1ccc([N+](=O)[O-])cc1C(F)(F)F (racemic) | 3.08 | – |
| CC(CSc1cc(C(F)(F)F)cc(C(F)(F)F)c1)(Sc1cc(C(F)(F)F)cc(C(F)(F)F)c1)C(=O)Nc1ccc([N+](=O)[O-])cc1C(F)(F)F (racemic) | 0.43 | Ratio IC50 (LNCaP [3]): >40; inhibition [2]: Dose-dependent effect; IC50 (PC-3): 0.91 µM; Ratio IC50 (LNCaP [4]): >3; IC50 (VCaP): 0.18 µM |
| CC(CS(=O)(=O)c1ccc(F)cc1)C(=O)Nc1ccc([N+](=O)[O-])cc1C(F)(F)F (racemic) | 4.05 | – |
| CC(CS(=O)(=O)c1ccc(C(F)(F)F)cc1)C(=O)Nc1ccc(C#N)c(C(F)(F)F)c1 (racemic) | 58 | – |
| CC(CSc1ccc(C(F)(F)F)cc1)(Sc1ccc(C(F)(F)F)cc1)C(=O)Nc1ccc(C#N)c(C(F)(F)F)c1 (racemic) | 1.68 | inhibition [2]: Dose-dependent effect; IC50 (PC-3): 5.45 µM; IC50 (VCaP): 0.13 µM |
| CC(CSc1ccc(F)cc1)C(=O)Nc1ccc(C#N)c(C(F)(F)F)c1 (racemic) | 8.69 | – |
| CC(CS(=O)(=O)c1ccc(F)cc1)C(=O)Nc1ccc(C#N)c(C(F)(F)F)c1 (racemic) | 115 | – |
| CC(CS(=O)(=O)c1cc(C(F)(F)F)cc(C(F)(F)F)c1)C(=O)Nc1ccc(C#N)c(C(F)(F)F)c1 (racemic) | 6.16 | – |
| CC(CS(=O)(=O)c1ccc(C(F)(F)F)cc1)C(=O)Nc1ccc([N+](=O)[O-])cc1C(F)(F)F (racemic) | 26.3 | – |
| CC(CSc1ccc(F)cc1)C(=O)Nc1ccc([N+](=O)[O-])c(C(F)(F)F)c1 (racemic) | 27.2 | – |
| CC(CS(=O)(=O)c1cccc(OC(F)(F)F)c1)C(=O)Nc1ccc(C#N)c(C(F)(F)F)c1 (racemic) | 13.2 | – |
| CC(CS(=O)(=O)c1cc(C(F)(F)F)cc(C(F)(F)F)c1)C(=O)Nc1ccc([N+](=O)[O-])c(C(F)(F)F)c1 (racemic) | 12.2 | – |
| CC(CSc1ccc(F)cc1)C(=O)Nc1ccc([N+](=O)[O-])cc1C(F)(F)F (racemic) | 43.2 | – |
| CC(CS(=O)(=O)c1ccc(C(F)(F)F)cc1)C(=O)Nc1ccc(C#N)cc1C(F)(F)F (racemic) | 28.8 | – |
| C[C@](O)(CS(=O)(=O)c1ccc(F)cc1)C(=O)Nc1ccc(C#N)c(C(F)(F)F)c1 [(R)-BICALUTAMIDE] | 20.4 | IC50 (PC-3): 92.6 µM; IC50 (VCaP): 5.96 µM |
| CNC(=O)c1ccc(N2C(=S)N(c3ccc(C#N)c(C(F)(F)F)c3)C(=O)C2(C)C)cc1F [ENZALUTAMIDE] | 1.31 | IC50 (PC-3): 15.1 µM; IC50 (VCaP): 3.66 µM |
